The values that follow come from ChEMBL document CHEMBL3414523, “FimH antagonists: bioisosteres to improve the in vitro and in vivo PK/PD profile” (J Med Chem, 2015).

Data set [1] is described as follows: physchem. The following applies: octanol/water, pH 7.4.
Data set [2] can be described thus: Plasma protein binding in human by equilibrium dialysis method. Format: ADME, cell-free. The following applies: read-out: PPB (converted). Background: In equilibrium dialysis only unbound substance equilibrates across the membrane.
A short description of data set [3]: Apparent permeability across basolateral to apical side in human Caco2 cells by LC/MS analysis. Conditions: Caco-2.
A short description of data set [4]: Displacement of n-heptyl 2-deoxy-alpha-D-mannopyranoside from Escherichia coli recombinant 6-His-tagged FimH CRD expressed in Escherichia coli HM125 after 20 mins by isothermal titration calorimetry.
Data set [5] can be described thus: Displacement of fluorescently labeled 3'-chloro-N-(2-(3-(3',6'-dihydroxy-3-oxo-3H-spiro[isobenzofuran-1,9'-xanthene]-5-yl)thioureido)ethyl)-4'-((2R,3S,4S,5S,6R)-3,4,5-trihydroxy-6-(hydroxymethyl)tetrahydro-2H-pyran-2-yloxy)biphenyl-4-carboxamide from Escherichia coli recombinant 6-His-tagged FimH CRD expressed in Escherichia coli HM125 after 24 hrs by fluorescence polarization assay. Summed up: (§1)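 Competitive fluorescence polarization with His6-tagged FimH CRD (thrombin cleavage site) and fixed fluorescent reporter ligand, 24 h incubation to reach equilibrium; polarized excitation 485 nm, emission 528 nm on a plate reader. IC50 from four-parameter nonlinear least-squares fit, converted to KD by a modified Cheng–Prusoff equation accounting for ligand depletion.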
A general note: In fluorescence polarisation assays a small probe gives low polarisation when free and higher when bound to something large.

The nature of data set [6]: Apparent permeability across apical to basolateral side in human Caco2 cells by LC/MS analysis. Conditions: Caco-2. For orientation: Caco-2 cells form a polarised layer with tight junctions and transporters.
Data set [7] is described as follows: Kinetic solubility of the compound at 0.1 to 0.5 mM at pH 7.6 after 15 hrs by UV/Vis spectrophotometry. Format: physicochemical. Conditions: buffer, read-out: Kinetic_solubility.
Data set [8] in a line: Half life in rat liver microsomes at 2 uM after 10 mins by LC/MS/MS analysis.
Data set [9] can be described thus: Binding affinity to Escherichia coli recombinant 6-His-tagged FimH CRD expressed in Escherichia coli HM125 by isothermal titration calorimetry.
A short description of data set [10]: Lipophilicity, log P of the compound. Conditions: octanol/water. It is filed as physicochemical.
Data set [11] can be described thus: physchem. Conditions: buffer, pH 7.4.
Data set [12] is described as follows: Kinetic solubility of the compound at 0.1 to 0.5 mM at pH 3 to 7.4 after 15 hrs by UV/Vis spectrophotometry. The following applies: buffer, read-out: Kinetic_solubility. It is filed as physicochemical.
Data set [13] is described as follows: Half life in rat liver microsomes at 2 uM after 10 mins by LC/MS/MS analysis in presence of NADPH. It is filed as ADME.
The nature of data set [14]: Kinetic solubility of the compound at 0.1 to 0.5 mM at pH 6.51 after 15 hrs by UV/Vis spectrophotometry. Format: physicochemical. Conditions: buffer, read-out: Kinetic_solubility.
Data set [15] in a line: Effective permeability coefficient, log Pe after 16 hrs by PAMPA. Format: ADME.
Data set [16] is described as follows: Kinetic solubility of the compound at 0.1 to 0.5 mM at pH 6.61 after 15 hrs by UV/Vis spectrophotometry. It is filed as physicochemical. The following applies: buffer, read-out: Kinetic_solubility.
Data set [17] can be described thus: Initial plasma concentration in C3H/HeN mouse at 50 mg/kg, iv. Format: ADME, organism-based. More on the design: dose 50 mg/kg, route intravenous.
For data set [18], the system named is Mus musculus. Put plainly: Half life in C3H/HeN mouse at 50 mg/kg, iv. It is filed as ADME, organism-based. More on the design: dose 50 mg/kg, route intravenous. The following applies: in vivo.
Data set [19] can be described thus: Cmax in urine of C3H/HeN mouse at 50 mg/kg, iv. Format: ADME, organism-based. Further details: dose 50 mg/kg, route intravenous.
Data set [20] deals with Mus musculus. Put plainly: Total clearance in C3H/HeN mouse at 50 mg/kg, iv. Format: ADME, organism-based. Further details: dose 50 mg/kg, route intravenous. The following applies: in vivo.
Data set [21] is described as follows: AUC (0 to infinity) in C3H/HeN mouse at 50 mg/kg, iv. It is filed as ADME, organism-based. Further details: time infinity, dose 50 mg/kg, route intravenous. Conditions: plasma.
Data set [22] has as its system Mus musculus. Put plainly: Volume of distribution in C3H/HeN mouse at 50 mg/kg, iv. Format: ADME, organism-based. Further details: dose 50 mg/kg, route intravenous. The following applies: in vivo.
The nature of data set [23]: Binding affinity to Escherichia coli recombinant 6-His-tagged FimH CRD expressed in Escherichia coli HM125 after 24 hrs by competitive fluorescence polarization assay. Summed up:
as §1

Data set [24] is described as follows: Dissociation constant, pKa of the compound by NMR spectroscopy. Format: physicochemical.
A short description of data set [25]: physchem. The following applies: buffer, pH 3.

In brackets after ≈: the same amount, converted by molar mass. A value given as a limit tells only on which side of the number the result lay.

For `N#Cc1ccc(-c2ccc(O[C@H]3O[C@H](CO)[C@@H](O)[C@H](O)[C@@H]3O)cc2)cc1`, in the data set “physchem [1]”, the logD (in general, lipophilicity at a set pH, counting ionised and neutral species) at 2 h, 1 µM turned out to be 1.4. The fraction unbound in data set [2] was 0.01. For the same molecule, the Papp B→A (as a rule, the apparent permeability from the basolateral to the apical side of a cell layer) in data set [3] is 13.2 ×10⁻⁶ cm/s. Also, the Kd – broadly, the free concentration of one partner at which half of the binding sites on the other are occupied at equilibrium, for simple one-to-one binding – in data set [4] came out at 2.8 nM; in [5], 2 nM. Besides, the Papp A→B (commonly the apparent permeability from the apical to the basolateral side of a cell layer) in data set [6] came out at 2 ×10⁻⁶ cm/s. In addition, in data set [7], the solubility kinetic at 15 h worked out at 186 µg/mL (≈ 520 µM). The half-life (in general, the time needed for the level to fall by half in the phase considered) at 10 min, 2 µM in data set [8] (liver microsomes) was more than 60 min.
On to `OC[C@H]1O[C@H](Oc2ccc(-c3ccccc3)cc2)[C@@H](O)[C@@H](O)[C@@H]1O`, for which the logD at 2 h, 1 µM in “physchem [1]” turned out to be 2.1. In addition, the fraction unbound in data set [2] was 0.07. Also, the Papp B→A in data set [3] is 19 ×10⁻⁶ cm/s. The values for the Kd in data set [9] and in data set [5] were 17.7 nM and 15.1 nM, respectively. Moreover, the logP (in general, a log measure of how a compound divides between an organic and an aqueous phase) in [10] is 2.1. Moreover, the Papp A→B in data set [6] is 10 ×10⁻⁶ cm/s. Also, the solubility kinetic at 15 h, 500 µM in the data set “physchem [11]” came to 21 µg/mL (≈ 63.2 µM).
Regarding `CCCCCCCO[C@H]1O[C@H](CO)[C@@H](O)[C@H](O)[C@@H]1O`, the Papp B→A in [3] was found to be 9.4 ×10⁻⁶ cm/s. Also, the Kd in data set [9] stood at 28.9 nM; in data set [5], 28.3 nM. Moreover, the solubility kinetic at 15 h in data set [12] was more than 3000 µg/mL. The Papp A→B in data set [6] worked out at 7 ×10⁻⁶ cm/s. The molecule further registered a half-life at 10 min, 2 µM in [8] (microsomes) of 13 min.
`COC(=O)c1ccc(-c2ccc(O[C@H]3O[C@H](CO)[C@@H](O)[C@H](O)[C@@H]3O)cc2)cc1`: the half-life at 2 µM in data set [13] was determined as 1 min. This molecule gave a logD at 2 h, 1 µM in “physchem [1]” of 2.14. The solubility kinetic at 15 h in data set [14] is 33.8 µg/mL (≈ 86.6 µM). The Kd in data set [5] amounted to 3.6 nM. The Papp A→B in data set [6] was 4.23 ×10⁻⁶ cm/s.
For the molecule `O=C(O)c1ccc(-c2ccc(O[C@H]3O[C@H](CO)[C@@H](O)[C@H](O)[C@@H]3O)cc2)cc1`, the “log Pe” value in data set [15] is “impermeable”. Also, the logD at 2 h, 1 µM in “physchem [1]” was less than -1.5. Further, the solubility kinetic at 15 h in data set [16] was more than 3000 µg/mL. In addition, the C0 in data set [17] came to 40 µg/mL. The Kd in data set [9] came to 15 nM; in data set [5], 17.9 nM. For the same molecule, the t1/2 in the data set with Mus musculus [18] worked out at 19.8 min. In data set [19], the Cmax (as a rule, the peak of the concentration-time curve) came to 300 µg/mL. This molecule also yielded a CL with Mus musculus [20] of 53.1 mL/h. The AUC(0-inf) (in general, the area under the concentration-time curve extrapolated to infinity) in data set [21] amounted to 23500 ng·h/mL. For the same molecule, the Vz (as a rule, the apparent volume that relates the amount in the body to the concentration in plasma or blood) in the data set on Mus musculus [22] was found to be 25.2 mL. The half-life at 10 min, 2 µM in data set [8] (liver microsomes) was more than 60 min.
Regarding `O=C(NCCNC(=S)Nc1ccc2c(c1)C(=O)OC21c2ccc(O)cc2Oc2cc(O)ccc21)c1ccc(-c2ccc(O[C@H]3O[C@H](CO)[C@@H](O)[C@H](O)[C@@H]3O)c(Cl)c2)cc1`, in data set [23], the Kd was 1.7 nM.
Regarding `OC[C@H]1O[C@H](Oc2ccc(-c3ccc(-c4nnn[nH]4)cc3)cc2)[C@@H](O)[C@@H](O)[C@@H]1O`, in [5], the Kd was 5.7 nM. Besides, the pKa (in general, the negative logarithm of the acid dissociation constant) in data set [24] stood at 3.7.
Consider `N#CNC(=O)c1ccc(-c2ccc(O[C@H]3O[C@H](CO)[C@@H](O)[C@H](O)[C@@H]3O)cc2)cc1`, for which the solubility kinetic at 15 h, 500 µM in the data set “physchem [25]” and in “physchem [11]” was more than 150 µg/mL in each case. In addition, the log distribution coefficient (logD) at 2 h, 1 µM in “physchem [1]” was -1.1. In addition, in data set [3], the apparent permeability from basolateral to apical (Papp B→A) amounted to 0.29 ×10⁻⁶ cm/s. For the same molecule, in data set [5], the Kd stood at 8.4 nM. Besides, the Papp A→B in data set [6] stood at 0.22 ×10⁻⁶ cm/s. Besides, in data set [24], the pKa came to 2.5.
